Converted amounts (≈) assume the structure as drawn.
Experiments:
Type in all cases: functional
Bacillus subtilis = test: Minimum inhibitory concentration was determined in heart infusion agar medium against Bacillus subtilis ATCC 6633
Outline: (§1)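 Agar dilution on heart infusion agar, inoculum 10^6 cells/mL, incubated 24 h at 37 °C; the MIC is read as the lowest concentration that inhibits growth.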

Citrobacter freundii = test: Minimum inhibitory concentration was determined in heart infusion agar medium against […] organism Citrobacter freundii GN7391; outline: as §1
Enterococcus faecalis = test: Minimum inhibitory concentration was determined in heart infusion agar medium against Enterococcus faecalis ATCC 19433; outline: as §1
Enterobacter cloacae = test: Minimum inhibitory concentration was determined in heart infusion agar medium against […] organism Enterobacter cloacae NTCC9394; outline: as §1
Escherichia coli [1] = test: Minimum inhibitory concentration was determined in heart infusion agar medium against Escherichia coli NIHJ JC-2; outline: as §1
Escherichia coli [2] = test: Minimum inhibitory concentration was determined in heart infusion agar medium against […] organism Escherichia coli KC-14/RGN 823; outline: as §1
Klebsiella pneumoniae = test: Minimum inhibitory concentration was determined in heart infusion agar medium against Klebsiella pneumoniae PCI 602; outline: as §1
Pseudomonas aeruginosa = test: Minimum inhibitory concentration was determined in heart infusion agar medium against Pseudomonas aeruginosa PAO-1; outline: as §1
Proteus vulgaris = test: Minimum inhibitory concentration was determined in heart infusion agar medium against Proteus vulgaris GN 7919; outline: as §1
Serratia marcescens = test: Minimum inhibitory concentration was determined in heart infusion agar medium against Serratia marcescens IAM 1136; outline: as §1
Staphylococcus aureus [3] = test: Minimum inhibitory concentration was determined in heart infusion agar medium against Staphylococcus aureus 209P JC-1; outline: as §1
Staphylococcus aureus [4] = test: Minimum inhibitory concentration was determined in heart infusion agar medium against Staphylococcus aureus(MRSA); outline: as §1

CC[C@H](O)[C@@H]1C(=O)N2C(C(=O)[O-])=C(S[C@@H]3CCNC3)S[C@H]12.[Na+]
MIC (Bacillus subtilis): 0.05 µg/mL
MIC (Citrobacter freundii): 6.25 µg/mL
MIC (Enterococcus faecalis): 1.56 µg/mL
MIC (Enterobacter cloacae): 0.78 µg/mL
MIC (Escherichia coli [1]): 0.2 µg/mL
MIC (Escherichia coli [2]): 0.78 µg/mL
MIC (Klebsiella pneumoniae): 0.39 µg/mL
MIC (Pseudomonas aeruginosa): 12.5 µg/mL
MIC (Proteus vulgaris): 0.78 µg/mL
MIC (Serratia marcescens): 3.13 µg/mL
MIC (Staphylococcus aureus [3]): 0.1 µg/mL
MIC (Staphylococcus aureus [4]): 3.13 µg/mL

CC[C@H](O)[C@@H]1C(=O)N2C(C(=O)[O-])=C(S[C@@H]3CCN(CC(=O)c4ccccc4)C3)S[C@H]12.[Na+]
MIC (Bacillus subtilis): < 0.025 µg/mL
MIC (Citrobacter freundii): 6.25 µg/mL
MIC (Enterococcus faecalis): 0.78 µg/mL
MIC (Enterobacter cloacae): 0.39 µg/mL
MIC (Escherichia coli [1]): 0.2 µg/mL
MIC (Escherichia coli [2]): 0.78 µg/mL
MIC (Klebsiella pneumoniae): 0.1 µg/mL
MIC (Pseudomonas aeruginosa): 6.25 µg/mL
MIC (Proteus vulgaris): 0.78 µg/mL
MIC (Serratia marcescens): 1.56 µg/mL
MIC (Staphylococcus aureus [3]): 0.1 µg/mL
MIC (Staphylococcus aureus [4]): 3.13 µg/mL

C[C@@H](O)[C@H]1C(=O)N2C(C(=O)O)=C([C@H]3CCCO3)S[C@H]12 [FAROPENEM]
MIC (Bacillus subtilis): 0.05 µg/mL (≈ 0.175 µM)
MIC (Citrobacter freundii): > 100 µg/mL
MIC (Enterococcus faecalis): 0.39 µg/mL (≈ 1.37 µM)
MIC (Enterobacter cloacae): 100 µg/mL (≈ 350 µM)
MIC (Escherichia coli [1]): 0.78 µg/mL (≈ 2.73 µM)
MIC (Escherichia coli [2]): 25 µg/mL (≈ 87.6 µM)
MIC (Klebsiella pneumoniae): 0.78 µg/mL (≈ 2.73 µM)
MIC (Pseudomonas aeruginosa): > 100 µg/mL
MIC (Proteus vulgaris): 1.56 µg/mL (≈ 5.47 µM)
MIC (Serratia marcescens): 25 µg/mL (≈ 87.6 µM)
MIC (Staphylococcus aureus [3]): 0.78 µg/mL (≈ 2.73 µM)
MIC (Staphylococcus aureus [4]): 25 µg/mL (≈ 87.6 µM)

CC(O)[C@H]1C(=O)N2C(C(=O)O)=C(SCCNC=N)C[C@H]12 (single isomer, unassigned) [IMIPENEM ANHYDROUS]
MIC (Bacillus subtilis): < 0.025 µg/mL
MIC (Citrobacter freundii): 0.39 µg/mL (≈ 1.3 µM)
MIC (Enterococcus faecalis): 0.78 µg/mL (≈ 2.61 µM)
MIC (Enterobacter cloacae): 0.2 µg/mL (≈ 0.668 µM)
MIC (Escherichia coli [1]): 0.2 µg/mL (≈ 0.668 µM)
MIC (Escherichia coli [2]): 0.1 µg/mL (≈ 0.334 µM)
MIC (Klebsiella pneumoniae): 0.2 µg/mL (≈ 0.668 µM)
MIC (Pseudomonas aeruginosa): 1.56 µg/mL (≈ 5.21 µM)
MIC (Proteus vulgaris): 3.13 µg/mL (≈ 10.5 µM)
MIC (Serratia marcescens): 0.78 µg/mL (≈ 2.61 µM)
MIC (Staphylococcus aureus [3]): < 0.025 µg/mL
MIC (Staphylococcus aureus [4]): > 100 µg/mL

CC[C@H](O)[C@@H]1C(=O)N2C(C(=O)[O-])=C([C@H]3CCCO3)S[C@H]12.[Na+]
MIC (Bacillus subtilis): 0.05 µg/mL
MIC (Citrobacter freundii): > 100 µg/mL
MIC (Enterococcus faecalis): 0.39 µg/mL
MIC (Enterobacter cloacae): > 100 µg/mL
MIC (Escherichia coli [1]): 3.13 µg/mL
MIC (Escherichia coli [2]): > 100 µg/mL
MIC (Klebsiella pneumoniae): 1.56 µg/mL
MIC (Pseudomonas aeruginosa): > 100 µg/mL
MIC (Proteus vulgaris): 1.56 µg/mL
MIC (Serratia marcescens): 25 µg/mL
MIC (Staphylococcus aureus [3]): 0.39 µg/mL
MIC (Staphylococcus aureus [4]): 6.25 µg/mL

CC[C@H](O)[C@@H]1C(=O)N2C(C(=O)[O-])=C(c3ccccc3)S[C@H]12.[Na+]
MIC (Bacillus subtilis): 0.2 µg/mL
MIC (Citrobacter freundii): > 100 µg/mL
MIC (Enterococcus faecalis): 0.2 µg/mL
MIC (Enterobacter cloacae): > 100 µg/mL
MIC (Escherichia coli [1]): 25 µg/mL
MIC (Escherichia coli [2]): 50 µg/mL
MIC (Klebsiella pneumoniae): 6.25 µg/mL
MIC (Pseudomonas aeruginosa): 100 µg/mL
MIC (Proteus vulgaris): 1.56 µg/mL
MIC (Serratia marcescens): 50 µg/mL
MIC (Staphylococcus aureus [3]): 0.78 µg/mL
MIC (Staphylococcus aureus [4]): 12.5 µg/mL

C[C@@H](O)[C@H]1C(=O)N2C(C(=O)[O-])=C([C@H]3CCCO3)S[C@H]12.[Na+] [FAROPENEM SODIUM]
MIC (Bacillus subtilis): < 0.025 µg/mL
MIC (Citrobacter freundii): 25 µg/mL
MIC (Enterococcus faecalis): 0.78 µg/mL
MIC (Enterobacter cloacae): 1.56 µg/mL
MIC (Escherichia coli [1]): 0.1 µg/mL
MIC (Escherichia coli [2]): 0.1 µg/mL
MIC (Klebsiella pneumoniae): 0.2 µg/mL
MIC (Pseudomonas aeruginosa): > 100 µg/mL
MIC (Proteus vulgaris): 3.13 µg/mL
MIC (Serratia marcescens): 6.25 µg/mL
MIC (Staphylococcus aureus [3]): 0.05 µg/mL
MIC (Staphylococcus aureus [4]): > 100 µg/mL

CC[C@@H](O)[C@H]1C(=O)N2C(C(=O)[O-])=C([C@H]3CCCO3)S[C@H]12.[Na+]
MIC (Bacillus subtilis): 0.78 µg/mL
MIC (Citrobacter freundii): > 100 µg/mL
MIC (Enterococcus faecalis): 25 µg/mL
MIC (Enterobacter cloacae): > 100 µg/mL
MIC (Escherichia coli [1]): 100 µg/mL
MIC (Escherichia coli [2]): 12.5 µg/mL
MIC (Klebsiella pneumoniae): 12.5 µg/mL
MIC (Pseudomonas aeruginosa): > 100 µg/mL
MIC (Proteus vulgaris): 25 µg/mL
MIC (Serratia marcescens): > 100 µg/mL
MIC (Staphylococcus aureus [3]): 0.78 µg/mL
MIC (Staphylococcus aureus [4]): > 100 µg/mL

Reference: ChEMBL document CHEMBL1130082, “5,6-Cis-penems: broad-spectrum anti-methicillin-resistant Staphylococcus aureus beta-lactam antibiotics” (1997)
